Assay outcomes as filed in PubChem.
NR1D1 modulator = Rev-erb alpha (human) modulation. P20393. Rev-erbα–FITC-DNA binding, fluorescence polarization, 90 min. activity, % at 10 µM. 370,000 compounds, 0.79% hits;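 active = activity above about 14%, limit read from the data; passing the limit was not always enough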;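 also: 0% = DMSO wells with 35 nM protein and 100% = DMSO wells with 750 nM protein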
Target sequence (P20393 whole entry, looked up): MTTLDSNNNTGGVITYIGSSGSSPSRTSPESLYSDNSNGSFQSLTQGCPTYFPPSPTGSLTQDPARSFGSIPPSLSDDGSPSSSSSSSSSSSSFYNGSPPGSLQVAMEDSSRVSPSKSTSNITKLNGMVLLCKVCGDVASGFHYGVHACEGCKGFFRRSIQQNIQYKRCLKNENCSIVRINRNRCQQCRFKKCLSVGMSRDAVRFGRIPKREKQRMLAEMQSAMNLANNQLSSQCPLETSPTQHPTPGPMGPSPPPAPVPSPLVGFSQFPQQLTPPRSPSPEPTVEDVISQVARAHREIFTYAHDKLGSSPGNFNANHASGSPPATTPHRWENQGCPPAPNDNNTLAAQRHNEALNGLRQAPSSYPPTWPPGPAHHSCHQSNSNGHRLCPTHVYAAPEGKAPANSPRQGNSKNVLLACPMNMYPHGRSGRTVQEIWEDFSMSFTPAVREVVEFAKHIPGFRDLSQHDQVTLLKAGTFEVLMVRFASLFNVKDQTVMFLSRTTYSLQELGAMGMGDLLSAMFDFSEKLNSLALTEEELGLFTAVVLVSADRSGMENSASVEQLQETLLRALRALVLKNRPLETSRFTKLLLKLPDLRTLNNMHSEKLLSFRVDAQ
NR2E3 ag-1 = agonists of human nuclear receptor NR2E3; 320,000 compounds, 0.12% hits; AID 2300; GST-NR2E3/biotin-RetCOR TR-FRET, 1536-well; inhibition of corepressor binding, % at 4.78 µM;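 active = percent inhibition above the cutoff of mean plus 3 SD of all tested compounds, set per screening campaign, cut at about 20% in these data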;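 also: 0% = DMSO wells and 100% = biotin wells as full block of FRET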
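Format: 1536-well format; test system: GST-NR2E3 and biotin-RetCOR proteins; read-out basis: percent inhibition of TR-FRET ratio; timing: 5 h incubation at 4 °C; detection: time-resolved FRET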
Neddylation inh = inhibitors of human cullin neddylation; calls only at 25 µM; P61081+Q13564; 360,000 compounds, 0.58% hits; TR-FRET cullin neddylation, biochemical; in the data active = inhibition above about 36%
NR2E3 ag-2 = agonists of human NR2E3 nuclear receptor. CHO-S Gal4-NCOR/VP16-NR2E3 two-hybrid, luciferase. Q9Y5X4. 360,000 compounds, 0.35% hits. inhibition of corepressor binding, % at 3.98 µM;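 active = inhibition above the mean of all tested compounds plus 3 SD, cut at about 70% in these data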;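 also: 0% = DMSO with NR2E3 transfected cells and 100% = cells lacking NR2E3 construct; higher means lower luciferase signal from less NR2E3 corepressor binding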
PG9 binder = binds the HIV-1 gp120 antibody PG9; 360,000 compounds, 0.43% hits; TR-FRET gp120-PG9 antibody binding; inhibition, % at 6.7 µM; AID 624416; in the data active = inhibition above about 8.5%
Rev-erbA confirm = Rev-erb alpha (human) modulation, hit confirmation. shares compounds with NR1D1 modulator. Rev-erb alpha FITC-DNA binding, fluorescence polarization, 90 min. activation, % at 25 µM. 3,000 compounds, 61% hits;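 active = activation at or above a set limit, or at least 3 SD above the negative control mean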;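 also: 0% = 35 nM protein with DMSO and 100% = 750 nM protein high control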
RORg DNA counter = affects RORgamma DNA binding in a Rev-erb alpha counter-screen | shares compounds with NR1D1 modulator | purified RORgamma protein-FITC-DNA binding, fluorescence polarization | IC50, µM | 910 compounds, 8% hits;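 active = Compounds whose fitted half-maximal concentration for disrupting protein-DNA binding is below 10 micromolar; the record names Rev-erb in its text, so the target is in doubt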
* hit, by the source's call; i = inactive; nt = no result given. A selection: hits, their analogues and other compounds. The true share with any hit is near 2%.

SMILES	NR1D1 modulator	NR2E3 ag-1	Neddylation inh	NR2E3 ag-2	PG9 binder	Rev-erbA confirm	others
CCN(C(=O)CSc1nnc(-c2cccnc2)n1Cc1ccco1)c1ccccc1	4.2	nt	nt	nt	nt	nt
Cc1ccc(-n2c(SCC(=O)Nc3cccc(C)c3)nc3c(oc4ccccc43)c2=O)cc1	78.8*	-1.4	nt	nt	-1.2	125.0*	RORg DNA counter=>40
CCCc1nc(SCC(=O)Nc2nccs2)c2ccccc2n1	-5.0	3.9	i	5.4	7.3	nt
CC(Cl)C(=O)N1CCC(C(=O)NCC2COc3ccccc3O2)CC1 (stereo not given)	1.3	nt	nt	nt	nt	nt
COC(=O)c1cc(-c2ccc(-c3ccccc3)c(F)c2)c(=O)n2c1CCC2	8.5	nt	nt	nt	nt	nt
CC(=O)c1sc(NC(=O)COc2ccc(Cl)cc2Cl)nc1C	31.0*	3.9	i	-24.4	0.4	1.2
Cc1cc(-c2n[nH]c(=S)n2/N=C/c2ccc(Br)s2)n[nH]1	3.6	-2.5	i	-15.2	1.3	nt
C[C@H]1CN(S(=O)C(C)(C)C)[C@@H](CCO)/C1=C\c1ccccc1 (stereo not given in full)	15.2*	nt	i	-6.9	1.2	-0.9
O=C(c1cccc(S(=O)(=O)N2CCN(c3ccccc3)CC2)c1)N1CCCC(C(F)(F)F)C1 (stereo not given)	2.4	0.2	i	5.3	1.8	nt
NS(=O)(=O)c1ccc(CCNc2nc3c(-c4cccc(F)c4)nnn3c3ccccc23)cc1	81.7*	1.8	i	3.5	-0.6	82.7*	RORg DNA counter=>40
Fc1ccc(-c2cc(-c3nnc4sc(-c5ccco5)nn34)[nH]n2)cc1	8.0	nt	nt	nt	nt	nt
C[C@@H]1Cn2cnc(C(=O)N3CCN(C(=O)OC(C)(C)C)CC3)c2C(=O)N1	0.8	nt	nt	nt	-1.1	nt
O=[N+]([O-])c1ccc(Nc2ccccc2O)c2nonc12	31.8*	nt	i	-9.9	-17.4	19.6*
O=S(=O)(c1ccccc1)c1nnn2c1nc(NC1CCN(Cc3ccccc3)CC1)c1ccccc12	47.5*	1.2	i	-28.3	-2.5	16.2
CCCn1c(NC(=O)c2ccc(Br)cc2)nc2ccccc21	31.7*	2.5	i	-46.1	-1.0	22.5*
CCOC(=O)C1=C[C@@H](C(C)(C)C)N(S(=O)(=O)c2ccc(C)cc2)[C@H]1c1ccc(OC)cc1	0.1	nt	i	18.6	-1.7	nt
COc1ccc(S(=O)(=O)N2CCc3ccccc32)cc1C(=O)Nc1ccc(NC(C)=O)cc1	57.5*	nt	i	-26.8	0.7	41.4*	RORg DNA counter=>40
Cc1ccc(-c2nc(NC(=O)CSc3cc(C)c4ccccc4n3)ns2)cc1	498.7*	-1.3	i	6.2	-0.2	61.4*	RORg DNA counter=>40
CCC(C)(C)n1nnnc1CN1CCN(c2nc3cc(OC)ccc3cc2C#N)CC1	56.3*	-3.0	i	15.1	-1.8	11.3
Cn1cc(/C=C2\SC(=O)NC2=S)c2ccccc21	27.3*	3.4	i	-27.1	-9.3	17.0
CCCCCCCCN1C(=O)[C@H](CC(=O)NCc2cccc(C(F)(F)F)c2)C[C@@]2(C(=O)OC)CCCCC=C12	12.2	nt	i	-1.6	0.9	nt
O=C(O)c1ccc(Nc2ccc([N+](=O)[O-])c3nonc23)cc1	6.2	nt	i	10.3	-6.9	nt
CC(=O)c1ccc(N2CCN(C(=O)CCCn3c(=S)[nH]c4cc5c(cc4c3=O)OCO5)CC2)cc1	24.9*	-2.0	i	-15.5	-1.9	16.9
N#Cc1nnn2c1nc(N)c1c(Cl)cccc12	36.8*	nt	i	-29.0	-0.6	15.3*
CN(C)c1ccc(/C=C/c2cc[n+](C)cc2)cc1	28.0*	10.6	i	1.2	-21.6	43.5*	RORg DNA counter=>40
SMILES	NR1D1 modulator	NR2E3 ag-1	Neddylation inh	NR2E3 ag-2	PG9 binder	Rev-erbA confirm	others
COc1ccc2c(/C=C/c3cc[n+](C)cc3)c[nH]c2c1	45.7*	-6.8	i	-13.0	-26.8	31.2*	RORg DNA counter=>40
O=C(O)/C=C/c1ccccc1	-0.1	nt	nt	nt	nt	nt
Fc1cccc2sc(Nc3nc4cc5c(cc4s3)OCO5)nc12	19.3	1.9	nt	-190.3	-0.3	nt
COC(=O)c1cc(S(=O)(=O)NCc2cc(OC)c(OC)c(OC)c2)cn1C	-4.2	-4.5	i	-19.1	-2.4	nt
CCc1nnc(NC(=O)C2CCN(c3ncnc4sc(C)c(C)c34)CC2)s1	35.1*	4.0	i	5.8	-0.7	5.8
C=COC(=O)c1sc2nc(C)cc(C)c2c1N	24.3*	1.4	i	-34.0	0.5	13.2
CN1CCN(CCCNC(=O)c2ccc(/C=C3\Sc4ccccc4N(Cc4ccc(F)cc4)C3=O)cc2)CC1	0.5	nt	i	14.9	1.3	nt
CCOc1ccc(NC(=O)c2cc3c(=O)n(C)c4ccccc4c3n2C)cc1	40.9*	1.3	i	-14.1	-0.9	21.0*
CC(=O)[C@@]1(O)Cc2c(O)c3c(c(O)c2[C@H](O[C@H]2C[C@H](N)[C@H](O)[C@H](C)O2)C1)C(=O)c1ccccc1C3=O	24.2*	nt	i	14.3	-5.8	11.3*
CCCCCCSc1cc(-c2nc3cc(C)ccn3c2NC2CCCCC2)ccc1OC	0.7	-0.5	nt	-11.7	1.4	nt
Clc1ccc(-c2nn3c(-c4ccccc4)nnc3s2)cc1	23.9*	1.5	i	-14.7	3.1	15.0
COc1ccccc1-n1cc(-c2ccc(Br)cc2)[nH]c1=S	3.4	0.1	i	-22.9	-0.8	nt
CCOC(=O)C1CCCN(C2=NC(=O)/C(=C/c3ccc(N(C)C)cc3)S2)C1 (stereo not given)	26.8*	-0.1	i	-41.5	-13.7	16.1
CCN(c1ccccc1)S(=O)(=O)c1ccc(C(=O)Nc2nnc(COC)o2)cc1	-5.2	4.0	i	19.8	0.5	nt
COC(=O)Cn1cc(/C=C/c2cc[n+](C)cc2)c2ccccc21	54.9*	-7.0	i	-6.1	-2.6	63.3*	RORg DNA counter=>40
O=C(Nc1nnc(-c2ccccc2F)s1)C1CCN(S(=O)(=O)c2ccc(Cl)cc2)CC1	32.7*	-0.6	i	-20.7	-1.6	7.1
O=C(CCc1nc(-c2ccccc2F)no1)NCCc1ccccc1F	4.1	nt	nt	nt	nt	nt
CCCCNS(=O)(=O)/C=C/c1ccc(OC)cc1CNC(=O)OC(C)(C)C	7.7	nt	nt	nt	nt	nt
O=[N+]([O-])c1ccc(NCCCN2CCC(C(O)(c3ccccc3)c3ccccc3)CC2)cc1	3.6	nt	nt	nt	nt	nt
CC1(C(=O)NCc2cccc(Cl)c2)Cc2c(-c3cccc(C(N)=O)c3)ccnc2O1 (stereo not given)	-5.8	nt	i	15.2	-0.5	nt
CCCOc1ccc(C2C(C(=O)c3cc4ccccc4o3)=C(O)C(=O)N2c2cc(C)on2)cc1OC (stereo not given)	-5.6	17.2	i	-24.2	7.6	nt
